Screening data as filed in PubChem BioAssay.
This is a sample that favours compounds with a hit; in the whole collection about 2.5% have one here.
TCR CD3 inh: human TCR-CD3 binding inhibition; TAMRA-labeled TCR probe fluorescence, biochemical; inhibition, % at 9.4 µM; hit rate 0.37% among 360,000; AID 651800; in the data active = inhibition above about 19%;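 also: recombinant mutant TCR 2C K166C tagged with TAMRA read by polarization; 0% = receptor in buffer alone and 100% = receptor with positive control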
PRMT1 FP inh: blocks human protein arginine methyltransferase 1. hit rate 1.3% among 370,000. recombinant PRMT1, activity-based probe fluorescence polarization. Q99873. inhibition, % at 2.79 µM;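 active = inhibition above about 21% made by adding two undisclosed values, limit read from the data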
ABHD4 inh: ABHD4 (mouse) inhibition, primary FP screen; inhibition, % at 8.92 µM; hit rate 0.54% among 370,000; purified mABHD4, FP-Rh probe fluorescence polarization; Q8VD66;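 active = inhibition exceeding the mean over every tested compound plus 3 SD, cut at about 30% in these data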;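 also: 0% = plate median of compound wells and 100% = S159A mutant with DMSO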
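assay system = mABHD4 protein | compound dosing = single nominal dose of 8.92 µM, 0.89% DMSO final | read-out basis = percent inhibition of probe binding, normalized to plate controls | schedule = Enzyme–compound pre-incubation 45 min, then probe 60 min, both 25 °C | detection = fluorescence polarization, excitation 525 nm, emission 598 nm, BODIPY TMR filters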
HTRA1 inh: HTRA1 (human) protease inhibition; inhibition, % at 5.96 µM; hit rate 0.5% among 340,000; recombinant HTRA1, FP-rhodamine activity-based probe, fluorescence polarization; in the data active = inhibition above about 36%;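 also: 0% = enzyme with DMSO and 100% = wells lacking enzyme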
Target sequence (Q92743 whole entry, looked up): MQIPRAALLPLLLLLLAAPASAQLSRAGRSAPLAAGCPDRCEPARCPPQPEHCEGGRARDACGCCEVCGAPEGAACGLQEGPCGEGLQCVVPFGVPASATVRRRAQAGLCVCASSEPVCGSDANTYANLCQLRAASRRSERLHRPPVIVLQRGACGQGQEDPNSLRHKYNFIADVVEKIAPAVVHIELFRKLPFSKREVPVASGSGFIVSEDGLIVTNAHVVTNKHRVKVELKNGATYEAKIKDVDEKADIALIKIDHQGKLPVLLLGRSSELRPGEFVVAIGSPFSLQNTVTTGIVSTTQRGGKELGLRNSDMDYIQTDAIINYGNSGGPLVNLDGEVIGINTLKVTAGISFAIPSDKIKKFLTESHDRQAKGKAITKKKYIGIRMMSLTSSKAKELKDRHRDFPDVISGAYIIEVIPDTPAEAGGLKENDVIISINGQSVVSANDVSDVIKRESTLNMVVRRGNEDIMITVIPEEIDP
SIAE primary: inhibitors of human sialic acid acetylesterase SIAE; Q9HAT2; SIAE FP-Rh probe binding, fluorescence polarization; inhibition, % at 9.66 µM; hit rate 0.69% among 370,000; AID 1053197;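 active = inhibition above a cutoff: mean of compounds within the control limits plus 3 SD of those, cut at about 17% in these data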;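 also: 0% = plate median of compound wells and 100% = probe without SIAE protein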
PRMT1 confirm: PRMT1 (human) inhibition, FP confirmation; recombinant His-PRMT1, activity-based probe fluorescence polarization; shares compounds with PRMT1 FP inh; inhibition, % at 2.79 µM; hit rate 42% among 3,300;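 active = mean inhibition across replicates above the hit cutoff derived for the earlier primary screen, cut at about 22% in these data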
An asterisk follows results filed as active.

What do the screens show for `COC(=O)c1c(NC(=O)CN2CCC3(O)CCCCC3C2c2ccc(OC)cc2OC)sc(C)c1C` (stereo unspecified)?
TCR CD3 inh: -8; PRMT1 FP inh: 30*; ABHD4 inh: -6; HTRA1 inh: -35; SIAE primary: -9; PRMT1 confirm: 13

What do the screens show for `CCC(O)(c1ccc(NC(=O)OC(C)(C)C)cc1)c1cc(OC)cc(OC)c1` (stereo unspecified)?
PRMT1 FP inh: 2; ABHD4 inh: -29; SIAE primary: 5

How did CC(CN1c2ccccc2Sc2ccccc21)N(C)C (stereo unspecified) do in these assays?
TCR CD3 inh: 5; PRMT1 FP inh: 0; ABHD4 inh: 4; HTRA1 inh: 8; SIAE primary: 6

What do the screens show for `CC(Sc1nc(N)cc(=O)[nH]1)C(=O)Nc1ccc(N2CCOCC2)cc1` (stereo unspecified)?
TCR CD3 inh: 5; PRMT1 FP inh: -2; ABHD4 inh: 15; HTRA1 inh: 4; SIAE primary: 16

Results for COc1ccc(-n2c(SCC(=O)Nc3ccc4c(c3)OCCO4)nnc2-c2ccccc2)cc1 ?
PRMT1 FP inh: 14; ABHD4 inh: 1; SIAE primary: 1

Results for Cc1ccc(Cc2c(-c3ccco3)nc3ccc(Br)cn23)cc1 ?
TCR CD3 inh: 0; PRMT1 FP inh: 31*; ABHD4 inh: 11; SIAE primary: -2; PRMT1 confirm: 16

What do the screens show for `O=C(NNC(=O)c1cc2ccccc2o1)c1ccncc1`?
TCR CD3 inh: 7; PRMT1 FP inh: -2; ABHD4 inh: 4; HTRA1 inh: 2; SIAE primary: 6

How did O=C(CN1CC[n+]2c(-c3ccccc3)csc21)c1ccc(Br)cc1 do in these assays?
TCR CD3 inh: 13; PRMT1 FP inh: 49*; ABHD4 inh: 6; SIAE primary: 8; PRMT1 confirm: 55*

What do the screens show for `CC(C)C(NC(=O)c1ccccc1)C(=O)OCC(=O)N1CCCC1` (stereo unspecified)?
TCR CD3 inh: -2; PRMT1 FP inh: 3; ABHD4 inh: 2; HTRA1 inh: 5; SIAE primary: -3

Results for CCOC(=O)C1=C(C)N=c2sc(=Cc3ccc(OCC(=O)O)cc3)c(=O)n2C1c1ccc(SC)cc1 (stereo unspecified) ?
TCR CD3 inh: 6; PRMT1 FP inh: 30*; ABHD4 inh: -55; SIAE primary: -54; PRMT1 confirm: 2

Results for COCCn1c(C)cc(C(=O)CSc2ccc(NC(C)=O)cc2)c1C ?
TCR CD3 inh: 5; PRMT1 FP inh: 25*; ABHD4 inh: -1; HTRA1 inh: -1; SIAE primary: 0; PRMT1 confirm: 25*

How did O=C(CCN1C(=O)/C(=C/c2ccco2)SC1=S)Nc1ccc(O)cc1C(=O)O do in these assays?
TCR CD3 inh: -4; PRMT1 FP inh: 68*; ABHD4 inh: 20; HTRA1 inh: 9; SIAE primary: -2; PRMT1 confirm: 38*

What do the screens show for `COc1ccc2ccccc2c1C=Nn1c(-c2cc(-c3ccccc3)n[nH]2)n[nH]c1=S`?
PRMT1 FP inh: 11; ABHD4 inh: 6; SIAE primary: 3

How did Cc1ccc(S(=O)(=O)NN2C(=O)/C(=C/c3cccnc3)SC2=S)cc1 do in these assays?
TCR CD3 inh: -3; PRMT1 FP inh: 31*; ABHD4 inh: 6; HTRA1 inh: -4; SIAE primary: 6; PRMT1 confirm: 13

How did COC(=O)c1ccc(-n2c(C)cc(C(=O)CSc3ccc(NC(C)=O)cc3)c2C)cc1 do in these assays?
TCR CD3 inh: -1; PRMT1 FP inh: 50*; ABHD4 inh: 8; HTRA1 inh: -16; SIAE primary: 6; PRMT1 confirm: 30*

Results for Cc1[nH][nH]c(=O)c1C(c1ccc(-c2ccc(C(=O)O)cc2)o1)c1c(C)[nH][nH]c1=O ?
TCR CD3 inh: 0; PRMT1 FP inh: 18; ABHD4 inh: 3; HTRA1 inh: 5; SIAE primary: 12

Results for Cc1ccc(NC(=O)C(c2ccccc2)N2CCN(CC(=O)N3CCOCC3)CC2)cc1Cl (stereo unspecified) ?
TCR CD3 inh: 5; PRMT1 FP inh: 1; ABHD4 inh: -6; HTRA1 inh: -6; SIAE primary: -3

How did COC(=O)c1c(C)oc2ccc(N(C(C)=O)S(=O)(=O)c3ccccc3)cc12 do in these assays?
TCR CD3 inh: -8; PRMT1 FP inh: 3; ABHD4 inh: 4; HTRA1 inh: -6; SIAE primary: 4

How did CCOC(=O)c1sc(N)c(C(=O)Nc2ccccc2OC)c1C do in these assays?
TCR CD3 inh: -2; PRMT1 FP inh: 26*; ABHD4 inh: 0; HTRA1 inh: -19; SIAE primary: 2; PRMT1 confirm: 7

How did CCOC(=S)SCC(=O)Nc1ncc(C)s1 do in these assays?
TCR CD3 inh: -5; PRMT1 FP inh: 59*; ABHD4 inh: 9; HTRA1 inh: 3; SIAE primary: 1; PRMT1 confirm: 46*

Results for CCOc1ccc(-c2cc(C(=O)OC)c3n(c2=O)CCC3)cc1 ?
PRMT1 FP inh: -3; ABHD4 inh: 1; SIAE primary: 1

How did COc1cc(C(=O)CCN2CCC(c3ccccc3)C2)cc(OC)c1OC (stereo unspecified) do in these assays?
TCR CD3 inh: -4; PRMT1 FP inh: 32*; ABHD4 inh: -5; HTRA1 inh: -4; SIAE primary: 0; PRMT1 confirm: 16

How did CCOc1ccc(CCNC(=O)c2sc3nc4n(c(=O)c3c2C)CCC4)cc1 do in these assays?
TCR CD3 inh: -5; PRMT1 FP inh: 3; ABHD4 inh: 4; HTRA1 inh: 0; SIAE primary: -2

Results for CCN(C(=O)C(C)N1C(=O)/C(=C/c2ccco2)SC1=S)C1CCS(=O)(=O)C1 (stereo unspecified) ?
TCR CD3 inh: 2; PRMT1 FP inh: 26*; ABHD4 inh: 21; HTRA1 inh: 23; SIAE primary: 2; PRMT1 confirm: 6

What do the screens show for `COc1ccccc1N1CCN(C(=O)CC(NC(=O)c2ccccc2Cl)c2ccccc2)CC1` (stereo unspecified)?
TCR CD3 inh: -5; PRMT1 FP inh: 1; ABHD4 inh: 2; HTRA1 inh: -4; SIAE primary: 4

Results for Cc1cc(C(=O)COc2cccnc2[N+](=O)[O-])c(C)n1Cc1cccs1 ?
TCR CD3 inh: 1; PRMT1 FP inh: 29*; ABHD4 inh: 28; HTRA1 inh: -3; SIAE primary: 6; PRMT1 confirm: -1

What do the screens show for `COc1cc(OC)cc(N2C(=O)CC(N3CCC(C(=O)N4CCCCC4)CC3)C2=O)c1` (stereo unspecified)?
TCR CD3 inh: 1; PRMT1 FP inh: 78*; ABHD4 inh: -16; HTRA1 inh: -4; SIAE primary: -4; PRMT1 confirm: 2

How did CCc1c(C(=O)Nc2ccccc2)c(C)[nH]c(=S)c1C#N do in these assays?
TCR CD3 inh: -3; PRMT1 FP inh: 43*; ABHD4 inh: -4; HTRA1 inh: -9; SIAE primary: -5; PRMT1 confirm: 88*
